Measurements: ChEMBL document CHEMBL1151456, “Anaerobic NADH-fumarate reductase system is predominant in the respiratory chain of Echinococcus multilocularis, providing a novel target for the chemotherapy of alveolar echinococcosis” (Antimicrob Agents Chemother, 2008)
Active and inactive are the calls of the source. No cut-off for these calls is given here.

Experiments:
[1] = Inhibition of NADH fumarate reductase in Echinococcus multilocularis protoscolece
In short: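 Enriched mitochondrial fraction from Nemuro-strain protoscoleces, 80 μg protein/ml, in 30 mM potassium phosphate pH 7.4 with 1 mM MgCl2 at 25°C. Made anaerobic over 3 min with glucose oxidase, catalase and 10 mM β-D-glucose. NADH (100 μM) oxidation followed at 340 nm after starting with 5 mM fumarate. IC50 determined.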

[2] = Inhibition of bovine heart mitochondrial NADH oxidase
[3] = test system: Echinococcus multilocularis; experiment: Antiparasitic activity against Echinococcus multilocularis protoscolex assessed dead parasite at 50 uM after 5 days by trypan blue staining; assay type: functional, organism-based
[4] = test system: Echinococcus multilocularis; experiment: Antiparasitic activity against Echinococcus multilocularis protoscolex assessed as reduction of parasite viability at 50 uM by trypan blue staining; assay type: functional, organism-based
[5] = test system: Echinococcus multilocularis; experiment: Antiparasitic activity against Echinococcus multilocularis protoscolex at 5 uM after 5 days by trypan blue staining; assay type: functional, organism-based
In short: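 Protoscoleces of the Nemuro strain, freed of host material, kept in long-term maintenance medium in six-well plates at about 500 protoscoleces/ml, with half the medium replaced twice weekly. Compound added to the medium at 5 or 50 μM; the vehicle control was 0.5% (vol/vol) DMSO. Run in triplicate. Viability was scored microscopically on >170 protoscoleces per well by motility and trypan blue exclusion.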

Structure (SMILES) | IC50 [1] [nM] | Activity [5] | further results
CC(C)Oc1cccc2c(NCCc3ccc(C(C)(C)C)cc3)ncnc12 | 910 | – | –
CC(C)(C)c1ccc(CCNc2ncnc3cc(N)ccc23)cc1 | 62 | – | –
CC(C)(C)c1ccc(CCNc2ncnc3c(O)cccc23)cc1 | 71 | inactive | IC50 [2]: 230 nM; Activity [3]: Active; Activity [4]: Active
c1ccc2ncncc2c1 [QUINAZOLINE] | 2.3 | – | –
C=CC(=O)Nc1ccc2ncnc(NCCc3ccc(C(C)(C)C)cc3)c2c1 | 16 | – | –
COc1cccc2c(NCCc3ccc(C(C)(C)C)cc3)ncnc12 | 48 | – | –
CC(C)(C)c1ccc(CCNc2ncnc3ccc(N)cc23)cc1 | 2.1 | – | –
CCOc1cccc2c(NCCc3ccc(C(C)(C)C)cc3)ncnc12 | 4100 | – | –
C=C(C)[C@H]1Cc2c(ccc3c2O[C@@H]2COc4cc(OC)c(OC)cc4[C@@H]2C3=O)O1 | – | Active | –
CC(=O)Oc1ccccc1C(=O)Nc1ncc([N+](=O)[O-])s1 | – | inactive | –
